Paper PMC7302971 (Bioorganic chemistry, 2020)
Like-named read-outs stand apart in the source and are kept apart here.

Legend:
HDAC3 = HDAC3 (Homo sapiens, UniProt O15379); test: HDAC enzyme activity assay; format: biochemical
Method in brief: (§1)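 Commercial enzyme was preincubated with serial inhibitor dilutions for 60 min at 30 °C in 25 mM Tris-HCl pH 8.0, 75 mM KCl and 0.001% Pluronic F-127. Reaction was started with 50 μM Boc-Lys(acetyl)-AMC, run 60 min at 30 °C, and stopped with 4.17 μM SAHA. Trypsin (0.4 mg/ml) released AMC, read at Ex 350/Em 450 nm. IC50 came from a four-parameter logistic fit.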

HDAC1 = HDAC1 (Homo sapiens, UniProt Q13547); test: HDAC enzyme activity assay; format: biochemical
Chain of HDAC1 (Q13547 whole entry): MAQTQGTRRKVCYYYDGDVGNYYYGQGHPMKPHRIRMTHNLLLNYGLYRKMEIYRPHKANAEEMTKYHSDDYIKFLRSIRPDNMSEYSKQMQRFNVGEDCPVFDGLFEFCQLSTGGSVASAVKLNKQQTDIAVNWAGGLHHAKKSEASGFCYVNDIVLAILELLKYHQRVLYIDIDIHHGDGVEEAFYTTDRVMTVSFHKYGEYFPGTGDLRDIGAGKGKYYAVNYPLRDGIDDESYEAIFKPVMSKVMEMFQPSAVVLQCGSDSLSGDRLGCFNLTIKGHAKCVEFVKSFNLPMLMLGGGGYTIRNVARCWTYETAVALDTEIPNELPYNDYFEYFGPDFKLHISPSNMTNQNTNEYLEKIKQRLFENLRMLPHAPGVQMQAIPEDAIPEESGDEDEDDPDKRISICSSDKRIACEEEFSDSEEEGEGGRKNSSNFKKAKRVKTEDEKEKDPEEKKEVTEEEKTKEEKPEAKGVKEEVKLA
Method in brief: as §1

CEM cells = test: Apoptosis by annexin V-FITC/PI flow cytometry; format: cell-based, human; conditions: compound at CC50 (IC50) concentration, 24 h
Method in brief: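 CEM cells were seeded in 24-well plates and held overnight at 37 °C in CO2. Medium was replaced and cells were exposed to test compound for 24 h. Controls were untreated cells and 1% DMSO. Cells were PBS-washed and spun at 500 × g for 5 min at 4 °C, then resuspended in ice-cold binding buffer with annexin V-FITC and PI. They were kept 15 min on ice in the dark, diluted, and read by flow cytometry for live and apoptotic fractions.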

HDAC6 = biological target: T1, HDAC6 (Homo sapiens, UniProt Q9UBN7); test: HDAC enzyme activity assay; format: biochemical
T1 sequence (Q9UBN7 1-1215): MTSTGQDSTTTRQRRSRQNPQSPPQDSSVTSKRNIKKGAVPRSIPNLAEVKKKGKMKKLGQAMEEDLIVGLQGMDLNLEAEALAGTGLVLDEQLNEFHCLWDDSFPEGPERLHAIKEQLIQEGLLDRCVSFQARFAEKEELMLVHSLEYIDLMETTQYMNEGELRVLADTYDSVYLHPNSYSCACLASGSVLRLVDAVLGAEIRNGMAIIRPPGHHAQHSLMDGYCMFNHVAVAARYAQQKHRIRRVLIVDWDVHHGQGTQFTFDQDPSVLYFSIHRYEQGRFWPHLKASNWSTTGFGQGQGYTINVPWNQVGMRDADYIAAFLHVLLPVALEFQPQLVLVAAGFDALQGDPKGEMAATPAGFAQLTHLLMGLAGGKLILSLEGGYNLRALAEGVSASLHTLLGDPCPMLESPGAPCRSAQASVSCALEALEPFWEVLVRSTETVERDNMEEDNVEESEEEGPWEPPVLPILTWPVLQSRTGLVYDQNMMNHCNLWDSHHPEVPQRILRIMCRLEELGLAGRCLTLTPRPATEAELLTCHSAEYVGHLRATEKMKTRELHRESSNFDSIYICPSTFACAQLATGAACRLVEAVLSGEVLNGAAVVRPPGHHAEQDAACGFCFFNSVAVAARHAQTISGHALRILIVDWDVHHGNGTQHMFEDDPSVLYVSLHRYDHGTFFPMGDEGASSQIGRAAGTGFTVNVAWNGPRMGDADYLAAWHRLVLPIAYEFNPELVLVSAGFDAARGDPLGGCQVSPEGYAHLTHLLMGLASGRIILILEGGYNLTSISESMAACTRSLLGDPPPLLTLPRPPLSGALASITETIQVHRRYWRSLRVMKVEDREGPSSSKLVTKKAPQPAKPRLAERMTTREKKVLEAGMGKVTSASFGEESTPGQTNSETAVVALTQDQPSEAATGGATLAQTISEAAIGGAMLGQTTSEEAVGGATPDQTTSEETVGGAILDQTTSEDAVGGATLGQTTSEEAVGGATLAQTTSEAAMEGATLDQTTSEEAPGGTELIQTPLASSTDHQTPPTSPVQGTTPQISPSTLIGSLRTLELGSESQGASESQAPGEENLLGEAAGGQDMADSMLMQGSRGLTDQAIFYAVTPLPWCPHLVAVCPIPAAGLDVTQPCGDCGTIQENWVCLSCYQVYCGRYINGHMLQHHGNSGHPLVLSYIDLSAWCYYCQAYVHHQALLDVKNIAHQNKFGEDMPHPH
Method in brief: as §1

HDAC5 = HDAC5 (Homo sapiens, UniProt Q9UQL6); test: HDAC enzyme activity assay; format: biochemical
Chain of HDAC5 (Q9UQL6 whole entry): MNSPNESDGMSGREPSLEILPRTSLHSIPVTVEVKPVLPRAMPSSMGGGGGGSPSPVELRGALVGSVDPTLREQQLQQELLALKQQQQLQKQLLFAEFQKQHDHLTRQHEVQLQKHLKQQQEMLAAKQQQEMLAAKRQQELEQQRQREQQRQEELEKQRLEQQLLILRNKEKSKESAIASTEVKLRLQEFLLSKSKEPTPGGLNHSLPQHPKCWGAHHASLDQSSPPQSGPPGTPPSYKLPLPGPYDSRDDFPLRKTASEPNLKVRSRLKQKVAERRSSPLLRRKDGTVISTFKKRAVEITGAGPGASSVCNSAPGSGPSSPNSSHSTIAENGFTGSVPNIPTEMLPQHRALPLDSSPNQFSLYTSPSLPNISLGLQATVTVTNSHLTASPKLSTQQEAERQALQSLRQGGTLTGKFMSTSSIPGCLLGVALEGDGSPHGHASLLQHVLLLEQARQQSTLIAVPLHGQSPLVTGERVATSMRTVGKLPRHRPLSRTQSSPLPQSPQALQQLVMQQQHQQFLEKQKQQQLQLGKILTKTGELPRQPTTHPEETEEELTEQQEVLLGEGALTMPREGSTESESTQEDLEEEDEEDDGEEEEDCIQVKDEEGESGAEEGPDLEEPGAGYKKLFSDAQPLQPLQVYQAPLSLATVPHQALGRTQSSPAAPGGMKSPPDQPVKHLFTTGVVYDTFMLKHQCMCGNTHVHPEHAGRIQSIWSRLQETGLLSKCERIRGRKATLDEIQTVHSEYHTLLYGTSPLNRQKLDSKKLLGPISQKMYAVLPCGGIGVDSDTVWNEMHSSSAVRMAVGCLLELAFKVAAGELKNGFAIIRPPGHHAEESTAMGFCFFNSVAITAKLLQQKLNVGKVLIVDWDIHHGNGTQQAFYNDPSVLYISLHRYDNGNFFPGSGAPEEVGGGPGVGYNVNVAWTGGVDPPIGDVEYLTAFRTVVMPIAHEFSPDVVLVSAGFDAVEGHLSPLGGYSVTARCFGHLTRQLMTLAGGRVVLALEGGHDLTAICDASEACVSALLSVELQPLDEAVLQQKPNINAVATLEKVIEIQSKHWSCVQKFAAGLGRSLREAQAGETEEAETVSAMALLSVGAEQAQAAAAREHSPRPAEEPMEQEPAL
Method in brief: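 Commercial HDAC5 was preincubated with serial inhibitor dilutions for 60 min at 30 °C in Tris-HCl pH 8.0 buffer. Reaction used 20 μM Boc-Lys(trifluoroacetyl)-AMC for 60 min at 30 °C and was stopped with 1.7 μM SATFMK. Trypsin development followed, then AMC fluorescence at 350/450 nm. IC50 came from a four-parameter logistic fit.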

HDAC8 = biological target: T2, HDAC8 (Homo sapiens, UniProt Q9BY41); test: Thermal shift assay; format: binding
T2 sequence (Q9BY41 1-377): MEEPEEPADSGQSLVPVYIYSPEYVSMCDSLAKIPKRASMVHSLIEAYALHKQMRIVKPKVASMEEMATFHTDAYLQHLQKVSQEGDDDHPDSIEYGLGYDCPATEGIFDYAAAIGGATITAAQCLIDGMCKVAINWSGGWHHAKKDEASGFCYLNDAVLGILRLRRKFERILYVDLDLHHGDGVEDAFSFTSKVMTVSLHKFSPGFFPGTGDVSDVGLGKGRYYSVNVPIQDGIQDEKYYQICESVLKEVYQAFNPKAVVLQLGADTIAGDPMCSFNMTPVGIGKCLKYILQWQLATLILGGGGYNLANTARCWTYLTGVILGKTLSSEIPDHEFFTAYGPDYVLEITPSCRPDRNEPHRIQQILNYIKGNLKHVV

HDAC4 = HDAC4 (Homo sapiens, UniProt P56524); test: HDAC enzyme activity assay; format: biochemical; conditions: for remaining activity at 50 µM: read-out: Residual HDAC4 activity at 50 μM
Chain of HDAC4 (P56524 648-1057 limits assumed): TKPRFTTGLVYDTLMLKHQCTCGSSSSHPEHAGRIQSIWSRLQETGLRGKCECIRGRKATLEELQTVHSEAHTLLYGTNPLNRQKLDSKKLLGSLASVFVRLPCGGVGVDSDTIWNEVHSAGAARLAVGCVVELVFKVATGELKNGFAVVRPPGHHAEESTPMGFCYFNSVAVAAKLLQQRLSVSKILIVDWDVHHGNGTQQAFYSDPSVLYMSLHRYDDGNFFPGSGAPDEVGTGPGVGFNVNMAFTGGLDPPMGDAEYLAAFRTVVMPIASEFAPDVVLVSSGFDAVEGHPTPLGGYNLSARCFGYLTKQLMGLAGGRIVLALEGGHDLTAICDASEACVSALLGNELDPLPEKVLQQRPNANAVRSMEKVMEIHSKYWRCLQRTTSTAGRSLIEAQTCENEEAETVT
Method in brief: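 HDAC4 and HDAC8 were in-house recombinant enzymes. Each was preincubated with inhibitor, either a single 50 μM screen or serial dilutions, for 60 min at 30 °C in Tris-HCl pH 8.0/KCl/Pluronic buffer. Substrate was 20 μM Boc-Lys(trifluoroacetyl)-AMC for 60 min at 30 °C, stopped with 1.7 μM SATFMK, and developed with trypsin. AMC fluorescence was read at 350/450 nm and reported as residual activity or as IC50 from a four-parameter logistic fit.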

CEM leukemia cells = test: Differential Nuclear Staining; format: cell-based, human; conditions: 48 h
Method in brief: (§2)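 Cells were seeded at 10,000/well and exposed to test compound for 48 h at 1% (v/v) final DMSO. The first screen used a single concentration with controls in quadruplicate. Dose-response used 0.5–100 μM in triplicate. Controls: DMSO vehicle, hydrogen peroxide (positive), untreated (negative). Hoechst 33342 plus PI were added 2 h before automated imaging, and colocalised signal was scored as dead. […] Two-tailed t-test versus DMSO.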

K-562 leukemia cells = test: Differential Nuclear Staining; format: cell-based, human
Method in brief: as §2

KCL-22 leukemia cells = test: Differential Nuclear Staining; format: cell-based, human; conditions: Homo sapiens, KCL-22, 48 h
Method in brief: as §2

[1] = read-out: IC50 HDAC4, HDAC panel, no unit in table, text b26: micromolar range

Chain of HDAC3 (O15379 whole entry): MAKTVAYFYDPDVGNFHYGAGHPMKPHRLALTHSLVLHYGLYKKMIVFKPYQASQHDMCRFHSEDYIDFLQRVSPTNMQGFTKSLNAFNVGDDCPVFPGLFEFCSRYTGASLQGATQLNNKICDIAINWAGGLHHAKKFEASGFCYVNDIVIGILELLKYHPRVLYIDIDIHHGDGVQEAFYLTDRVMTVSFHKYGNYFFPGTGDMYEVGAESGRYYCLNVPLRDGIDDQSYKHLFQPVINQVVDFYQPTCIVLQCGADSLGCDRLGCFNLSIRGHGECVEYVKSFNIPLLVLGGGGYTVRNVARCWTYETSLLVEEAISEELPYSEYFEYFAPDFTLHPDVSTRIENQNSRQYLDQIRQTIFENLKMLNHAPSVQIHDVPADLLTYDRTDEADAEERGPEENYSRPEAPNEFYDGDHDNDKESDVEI
Chain of HDAC3 (Q9Y618 395-489 partner limits assumed): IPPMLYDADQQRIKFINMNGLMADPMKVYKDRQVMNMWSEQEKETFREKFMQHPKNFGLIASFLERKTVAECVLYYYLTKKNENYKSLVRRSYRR

| IC50 (HDAC3) | IC50 (HDAC1) | IC50 (HDAC6) | IC50 (HDAC5) | IC50 (HDAC4) | IC50 (HDAC4; [1]) | remaining activity at 50 µM (HDAC4) | Compound | live cells (CEM cells) | percent of apoptotic cells (CEM cells) | Thermal shift (ΔT), stabilizing effect on HDAC8 (HDAC8) | CC50 (CEM leukemia cells; Homo sapiens) | CC50 (K-562 leukemia cells; Homo sapiens, K562, 48 h) | CC50 (KCL-22 leukemia cells) | cell death at 100 μM (CEM leukemia cells; CEM, DNS assay, 100 μM) | cell death at 100 μM (K-562 leukemia cells; K562, DNS assay, 48 h, 100 μM) |
| --- | --- | --- | --- | --- | --- | --- | --- | --- | --- | --- | --- | --- | --- | --- | --- |
| > 50 µM | > 50 µM | 17 µM | > 50 µM | > 50 µM | > 50 µM | 97% | O=C(CN1C(=O)SC(=Cc2ccccn2)C1=O)Nc1nc2ccccc2s1 [Compound P19, N-(benzo[d]thiazol-2-yl)-2-(2,4-dioxo-5-(pyridin-2-ylmethylene)thiazolidin-3-yl)acetamide] | 30.86% | 60.97% | about 0.3 °C | 79.9 ± 3.74 µM | 85.4 ± 3.25 µM | 43.2 ± 0.23 µM | – | – |
| > 50 µM | > 50 µM | 26 µM | 43 µM | > 50 µM | > 50 µM | 76% | Cc1c(NC(=O)CN2C(=O)SC(=Cc3ccccn3)C2=O)c(=O)n(-c2ccccc2)n1C [Compound P10, N-(1,5-dimethyl-3-oxo-2-phenyl-2,3-dihydro-1H-pyrazol-4-yl)-2-(2,4-dioxo-5-(pyridin-2-ylmethylene)thiazolidin-3-yl)acetamide] | 29.89% | 55.19% | did not confer significant stability to the protein | – | – | 17.4 ± 2.4 µM | 2.39% cell death at 100 μM | 27.06% cell death at 100 μM |
